Several values for one entry are separate records, joined by “and”; a condition that tells them apart may be missing. Identical values can stand only once.

Data set [1] deals with MCF-7 cells. The data set is described as follows: Cellular uptake. It is filed as cell-based, Human. The conditions noted are these: 6 and 24 h.
Another data set has as its system MCF-7/ADR cells. The data set is described as follows: Cellular uptake. In kind it is cell-based, Human. The conditions noted are these: MCF-7/ADR cells compared with MCF-7 cells. The procedure, abridged:
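MCF-7 and MCF-7/ADR cells were grown in DMEM with 10% FBS and 1% penicillin-streptomycin at 37°C and 5% CO2. They were seeded at 5×10^4 per well in 24-well plates and grown 24 h.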

For data set [2], the system named is MCF-7 cells. The data set is described as follows: Cytotoxicity MTT assay. In kind it is cell-based, Human. The following applies: 0.1-10 μg·mL^−1, 48 hours. Background: Tetrazolium dyes change colour on reduction, which living cells bring about.
Data set [3] can be described thus: In vivo pharmacokinetic study. The following applies: male Sprague-Dawley rats, 5 mg·kg^−1 DOX i.v., n=6.
Data set [4] can be described thus: Biodistribution of DOX in tumor-bearing mice. The following applies: BALB/c nude mice bearing MCF-7/ADR tumors, 5 mg·kg^−1 DOX i.v., 1, 6, 12, 24 hours. In kind it is in vivo.
A further data set can be described thus: Maximum tolerated dose. In kind it is in vivo. The following applies: BALB/c mice; for Animal death: 2 weeks. In outline:
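Female BALB/c mice were randomized into three formulation groups. […] Body weight and survival were monitored daily for 2 weeks. MTD was taken as the highest dose causing neither death from systemic toxicity nor >15% body weight loss over the study.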

The next data set can be described thus: In vivo toxicity study. Also on record: species or system BALB/c nude mice. The procedure, abridged:
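Male BALB/c nude mice bearing MCF-7/ADR xenografts were randomized into five groups when tumors reached ~100 mm3. Groups received i.v. saline, carrier or test formulations. Body weight was tracked during the efficacy study. At its end, heart, liver, spleen, lung and kidney were excised, stained with H&E and examined microscopically at 200×.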

Take `COc1cccc2c1C(=O)c1c(O)c3c(c(O)c1C2=O)C[C@@](O)(C(=O)CO)C[C@@H]3O[C@H]1C[C@H](N)[C@H](O)[C@H](C)O1` [DOX, doxorubicin]: the internalization into cells entry in the data set on MCF-7 cells [1] is on record as “internalized into MCF-7 cells in a time-dependent manner”. The internalization into cells result in the data set on MCF-7/ADR cells was “substantially reduced”. Besides, the cell viability result in the data set with MCF-7 cells [2] was “effectively reduced the viability of MCF-7 cells in a dose-dependent manner”. In data set [3], the “AUC0–∞” value is 36.318 ± 6.517 µg/mL/h, the CL turned out to be 0.142 ± 0.028 L/h/kg, the Cmax amounted to 10.275 ± 1.219 µg/mL and the “MRT0–∞” value was found to be 3.429 ± 0.658 h. In data set [3], this compound displayed a Vd of 0.300 ± 0.073 L/kg. The “DOX content in tumor” value in data set [4] is “negligible after 6 hours”. In addition, in the data set “Maximum tolerated dose” (single i.v. dose 5 mg/kg DOX), the Weight loss turned out to be 2.0% and the Animal death is on record as 0/3. In “Maximum tolerated dose” (single i.v. dose 10 mg/kg DOX), the Weight loss is 7.4% and the Animal death is on record as 0/3. Besides, in the data set “Maximum tolerated dose” (single i.v. dose 15 mg/kg DOX, 15 mg/kg), the Animal death is 2 out of 3 and 2/3. The compound further returned a bodyweight reduction in the data set “In vivo toxicity study” (BALB/c nude mice bearing MCF-7/ADR tumors, 5 mg DOX/kg) of 30%. The “H&E histology of main organs (heart, liver, spleen, lung, kidney)” value in the data set “In vivo toxicity study” (end of the antitumor inhibition test) is “caused cardiotoxicity”.

As usually defined, the Cmax is the peak of the concentration-time curve. One may read the Vd as the apparent volume that relates the amount in the body to the concentration in plasma or blood.

The values above are taken from PMC5574666 (International Journal of Nanomedicine, 2017).
